Experimental data taken from publication PMC11253873 (RSC Medicinal Chemistry, 2024).
Values after ≈ are worked out from the molar mass of the structure shown. Values joined by “and” are separate entries in the source; they are usually repeats but may differ in a detail not shown here. Identical values can stand only once.

How the values were obtained:
HepG2 cells = experiment: HepG2 cell inhibition; format: cell-based; details: Homo sapiens, HepG2, 24 h, read-out: HepG2 IC50
[1] = system: had1 mutant Pf strain (E1-C12); experiment: Growth inhibition of fosmidomycin-resistant had1 mutant P. falciparum; format: cell-based, Plasmodium falciparum; details: had1 mutant versus wild type 3D7
In short: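 Asynchronous cultures of wild-type 3D7 and fosmidomycin-resistant had1 strain E1-C12 are kept at 2% hematocrit in supplemented RPMI-1640 with 0.5% Albumax, under 5% O2/5% CO2/90% N2 at 37 °C. Parasites are diluted to 0.5% parasitemia and exposed to 1.2 nM–492.4 μM test compound from the start. After 3 days, DNA is read with PicoGreen (ex 485/em 528 nm). IC50 comes from a 4-parameter nonlinear fit. Technical duplicates, biological triplicate.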

[2] = system: MEP pathway in P. falciparum parasites; experiment: IPP rescue of inhibitor-treated P. falciparum; format: cell-based, Plasmodium falciparum; details: 125 μM IPP added to media
In short: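 The rescue format is the standard 3-day growth assay with 125 μM IPP present throughout. Parasites are at 0.5% parasitemia and 2% hematocrit in supplemented RPMI-1640/Albumax, under 5% O2/5% CO2/90% N2 at 37 °C, with 1.2 nM–492.4 μM test compound. Growth is measured as PicoGreen DNA fluorescence and fitted to a 4-parameter dose–response curve. Technical duplicates, biological triplicate.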

Mtb H37Rv = experiment: microbe, parasite or virus in culture; format: cell-based, Mycobacterium tuberculosis; details: Mycobacterium tuberculosis, H37RV, 336 h, read-out: Mtb MIC

Compound: COc1ccc(C(C)ON(CCC(c2ccc(Cl)c(Cl)c2)P(=O)(OCOC(=O)C(C)(C)C)OCOC(=O)C(C)(C)C)C(C)=O)cc1 (stereo not shown) [Compound 7l, ({[1-(3,4-Dichlorophenyl)-3-{N-[1-(4-methoxyphenyl)ethoxy]acetamido}propyl]({[(2,2-dimethylpropanoyl)oxy]methoxy})phosphoryl}oxy)methyl 2,2-dimethylpropanoate]
- IC50 (HepG2 cells): > 100 µg/mL and > 140 µM
- cross resistance of fosmidomycin-resistant had1 mutant Pf strain [1]: displayed increased resistance
- IPP rescue of growth of drug-treated P. falciparum parasites [2]: rescues the growth
- MIC (Mtb H37Rv): 4.6 µg/mL (≈ 6.53 µM)
